In ChEMBL document CHEMBL1154122, “A comprehensive study of Sansalvamide A derivatives: The structure-activity relationships of 78 derivatives in two pancreatic cancer cell lines” (2009):
Square brackets hold non-standard residues; d marks the D form. Peptide text beside a SMILES is read from it. dNMeF = CN[C@H](Cc1ccccc1)C(=O)O; Cha = N[C@@H](CC1CCCCC1)C(=O)O; NMeL = CN[C@@H](CC(C)C)C(=O)O; dNMeL = CN[C@H](CC(C)C)C(=O)O; dNMeV = CN[C@@H](C(=O)O)C(C)C; dAbu = CC[C@@H](N)C(=O)O; Abu = CC[C@H](N)C(=O)O

Assays:
[1] = Cytotoxicity against human PL45 cells after 56 hrs by [3H]thymidine uptake assay; assay type: functional
Summary of the method: (§1)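 Cells seeded at 2000–2500/well in DMEM with L-glutamine, 10% FBS and 1% penicillin-streptomycin. […] After 56 h, 3H-thymidine was added for 16 h more (72 h total), then cells were harvested and counted (CPM). Inhibition = 1 − CPM treated/DMSO; IC50 taken from curves, mean and SEM.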

BXPC-3 = test: Cytotoxicity against human BxPC3 cells after 56 hrs by [3H]thymidine uptake assay; assay type: functional; summary of the method: as §1

Compound | growth inhibition (GI) [1] | growth inhibition (GI) (BXPC-3)
CC(C)[C@@H]1NC(=O)[C@H](CC2CCCCC2)NC(=O)[C@H](CO)NC(=O)[C@H](Cc2ccccc2)NC(=O)[C@@H](Cc2ccccc2)N(C)C1=O (cyclo([Cha]V[dNMeF]FS)) | 11% | 34%
CC(C)C[C@@H]1NC(=O)[C@H](C(C)C)NC(=O)[C@@H](CC(C)C)NC(=O)[C@@H](CC(C)C)NC(=O)[C@H](Cc2ccccc2)NC1=O | 14% | 0%
CC(C)[C@H]1NC(=O)[C@H](CC2CCCCC2)NC(=O)[C@H](COCc2ccccc2)NC(=O)[C@H](Cc2ccccc2)NC(=O)[C@@H](Cc2ccccc2)N(C)C1=O | 70% | 80%
CC(C)C[C@@H]1NC(=O)[C@H](C(C)C)N(C)C(=O)[C@@H](CC(C)C)NC(=O)[C@@H](Cc2ccccc2)NC(=O)[C@@H](Cc2ccccc2)NC1=O | 15% | 6%
CC(C)C[C@@H]1NC(=O)[C@H](CC(C)C)N(C)C(=O)[C@H](Cc2ccccc2)NC(=O)[C@H](CC(C)C)N(C)C(=O)[C@H](C(C)C)NC1=O | 38% | 9%
CC(C)C[C@@H]1C(=O)N[C@H](CC(C)C)C(=O)N[C@H](C(C)C)C(=O)N(C)[C@H](CC(C)C)C(=O)N[C@H](Cc2ccccc2)C(=O)N1C | 6% | 33%
CC(C)C[C@@H]1NC(=O)[C@H](Cc2ccccc2)NC(=O)[C@H](CC(C)C)NC(=O)[C@@H](C(C)C)N(C)C(=O)[C@H](CC2CCCCC2)NC1=O (cyclo([Cha][dNMeV]LFL)) | 30% | 49%
CC[C@@H]1NC(=O)[C@H](CC(C)C)NC(=O)[C@H](CC(C)C)NC(=O)[C@H](Cc2ccccc2)NC(=O)[C@@H](CC(C)C)NC1=O (cyclo([Abu][dL]FLL)) | 23% | 34%
CC(C)C[C@@H]1NC(=O)[C@H](CC(C)C)NC(=O)[C@@H](Cc2c[nH]c3ccccc23)NC(=O)[C@H](CC(C)C)NC(=O)[C@H](C(C)C)NC1=O (cyclo(LLVL[dW])) | 18% | 30%
CC(C)[C@@H]1NC(=O)[C@H](Cc2ccccc2)NC(=O)[C@H](C(C)C)NC(=O)[C@@H](CO)NC(=O)[C@H](C(C)C)NC1=O (cyclo(FVV[dS]V)) | 18% | 20%
CC[C@H]1NC(=O)[C@H](CC(C)C)NC(=O)[C@H](CC(C)C)NC(=O)[C@H](Cc2ccccc2)NC(=O)[C@H](CC(C)C)NC1=O (cyclo(FLL[dAbu]L)) | 12% | 17%
CC(C)C[C@@H]1NC(=O)[C@H](Cc2ccccc2)NC(=O)[C@@H](CC(C)C)N(C)C(=O)[C@H](C(C)C)NC(=O)[C@H](CC(C)C)NC1=O (cyclo(FLLV[dNMeL])) | 5% | 2%
CC(C)C[C@@H]1NC(=O)[C@@H](CC(C)C)N(C)C(=O)[C@H](Cc2ccccc2)NC(=O)[C@H](CC(C)C)NC(=O)[C@@H](C(C)C)NC1=O | 26% | 38%
CC(C)C[C@@H]1NC(=O)[C@H](CC(C)C)NC(=O)[C@@H](Cc2ccccc2)NC(=O)[C@H](CC(C)C)NC(=O)[C@@H](C(C)C)NC1=O | 41% | 7%
CC(C)C[C@@H]1NC(=O)[C@H](Cc2ccccc2)NC(=O)[C@H](CC(C)C)N(C)C(=O)[C@H](C(C)C)NC(=O)[C@H](CC(C)C)NC1=O (cyclo(FLLV[NMeL])) | 0% | 0%
CC(C)C[C@@H]1NC(=O)[C@H](Cc2ccccc2)NC(=O)[C@@H](Cc2ccccc2)N(C)C(=O)[C@H](C(C)C)NC(=O)[C@H](CCCCN)NC1=O (cyclo(FLKV[dNMeF])) | 26% | 30%
CC(C)C[C@@H]1NC(=O)[C@H](Cc2ccccc2)NC(=O)[C@H](CC(C)C)NC(=O)[C@@H](C(C)C)NC(=O)[C@H](CC(C)C)NC1=O | 45% | 22%
